According to PubChem BioAssay AID504382 (The Scripps Research Institute Molecular Screening Center, 2011):
Out of some 2,500 compounds screened, about 460 (18%) were called active.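 Rule for the calls: active = mean activation above a cutoff of low control average plus 3 SD from the earlier screen (cut at about 12% in these data); inactive = the rest.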 A selection follows.

experiment: IANBD-channel fluorescence artefacts in buffer – biochemical, artefact control for cardiac RTF calcium sensitizer project, confirmation (AID 504382); settings: IANBD fluorescence interference counterscreen, EC20 Ca2+, at 7.2 µM, hits give high values, scaled: EC20 calcium 0, EC100 calcium 100
Summary of the method: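 Medium: MOPS/KCl/MgCl2/EGTA/NTA/DTT buffer, pH 7.2 | Reagent: EC20 calcium, 0.472 mM | Compound dosing: 7.2 µM single dose | Times: 15 min compound exposure at 25 °C | Signal: Fluorescence, 480/540 nm | Measure: Interference relative to controls | Repeats: Triplicate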

SMILES | fluorescence artifact activation
CCOc1ccc(N2C(=O)CC(SCc3nc4ccccc4[nH]3)C2=O)cc1 (stereo not drawn) | 0.12% (inactive)
CC1=CC2=NC(=O)/C(=C\c3ccc(-c4cccc(Cl)c4)o3)C(=N)N2O1 | 7.64% (inactive)
Cc1ccccc1Cn1cccc1/C=C1/C(=N)N2C=CSC2=NC1=O | 0.51% (inactive)
O=S(=O)(Nc1nc2ccccc2nc1NCCO)c1cccc(Cl)c1 | 57.1% (active)
CSCCC(NC(=O)c1ccccc1Cl)C(=O)N1CCC1 (stereo not drawn) | -0.06% (inactive)
CN(Cc1ccccc1)C(=O)c1[nH]cnc1C(=O)NCc1ccccc1 | 12.7% (active)
CCC(C)(C)NC(=O)C(c1ccc(F)cc1)N(Cc1ccco1)C(=O)c1cnccn1 (stereo not drawn) | 18.7% (active)
CC1(C(=O)Nc2nnc(SCc3ccccc3)s2)Cc2ccccc2C(=O)O1 (stereo not drawn) | 4.5% (inactive)
O=C(NCc1ccco1)c1cccc2c1C(=O)c1ccc(N3CCCC3)cc1S2(=O)=O | 0.41% (inactive)
CC(=O)c1ccc(C(=O)Nc2sc3c(c2C(N)=O)CCN(Cc2ccccc2)C3)cc1 | -0.06% (inactive)
CCN(CC)C1=CC2=CC(=C(C#N)C#N)CCC2CC1 (stereo not drawn) | 0.13% (inactive)
CCCNC(=O)C12CCC(C)(C(=O)C1Br)C2(C)C (stereo not drawn) | 0.01% (inactive)
C=CCOc1ccn(C)c(=O)n1 | 2.39% (inactive)
CCOc1ccc(C2C(C#N)=C(N)SC(N)=C2C#N)c(OCC)c1 | 0.05% (inactive)
COCc1cc(=O)[nH]c2cc(NC(=O)C(C)(C)CCl)c(C)cc12 | -0.05% (inactive)
Cc1cc(C)n(-c2nc3ccccc3nc2Nc2ccc3[nH]c(=O)[nH]c3c2)n1 | 4.66% (inactive)
CN(C)c1ccc(/C=C(\C#N)C(=O)c2ccccc2)cc1 | 0.22% (inactive)
Cc1cccc(-n2c(C)cc(C=C3C(=O)c4ccccc4C3=O)c2C)c1 | -0.01% (inactive)
COc1ccc(-n2c(O)c(/C=N/NS(=O)(=O)c3cccc([N+](=O)[O-])c3)c3ccccc3c2=O)cc1OC | 0.15% (inactive)
CCC(C)NC(=O)C1CC(=O)N(CCc2ccc(F)cc2)C1 (stereo not drawn) | 111% (active)

SMILES | fluorescence artifact activation
COc1ccc(NC(=O)CS(=O)(=O)c2cccc(Cl)c2)cc1 | 0.13% (inactive)
CC(C)(C)C1(O)CC(C(F)(F)F)=NN1C(=O)CCCc1ccccc1 (stereo not drawn) | 0.13% (inactive)
O=C(Nc1ccccc1)NC1CS(=O)(=O)CC1O (stereo not drawn) | 32.8% (active)
Cc1ccc2nc3nc(NCC4CCCO4)c(C(=O)NC4CCCC4)cc3c(=O)n2c1 (stereo not drawn) | 0.12% (inactive)
CC(C)(C)C(=O)/C=c1\s/c(=C\c2ccc(-c3ccc([N+](=O)[O-])cc3)o2)c(=O)n1CC(=O)NC(N)=O | 7.12% (inactive)
CCc1ccc2c(c1)C(NC(C)=O)C(=O)N2CC (stereo not drawn) | -0.03% (inactive)
Cn1nc(C(F)(F)F)c(-c2ccc(Br)cc2)c1NC(=O)c1ccco1 | 0.14% (inactive)
COc1ccc(-c2cc(C(F)(F)F)nc(S(=O)(=O)CCCC(=O)Nc3cc(C)on3)n2)cc1OC | 3.3% (inactive)
Cn1ncc(N=Cc2c(O)ccc3ccccc23)c1C(=O)Nc1cccc(Cl)c1 | 0.09% (inactive)
c1ccc2c(c1)CN1CCCC1=N2 | -0.08% (inactive)
CCOC(=O)C(C(=O)Nc1cccc(C)n1)C1CCCCC1 (stereo not drawn) | -0.06% (inactive)
COc1ccc(OCCNC(=O)c2ccc(C)cc2)cc1 | 6.32% (inactive)
CC(=O)N1CCc2c(sc(NC(=O)C3CCCN3S(=O)(=O)c3cccs3)c2C(N)=O)C1 (stereo not drawn) | 9.49% (inactive)
Cc1ccc(C)c(NC(=O)COC(=O)Cc2ccsc2)c1 | 0.03% (inactive)
CCN1C(=O)c2cccc3c(N)ccc(c23)C1=O | 0.02% (inactive)
C=CCN1C(=O)[C@@H]2Cc3c([nH]c4ccccc34)C(c3ccc(O)cc3)N2C1=S (stereo partly drawn) | -0.05% (inactive)
CN1CCN(C(=O)c2cc3ccccc3[nH]2)CC1 | -0.01% (inactive)
COc1cccc2c1OC1(C)CC2NC(=O)N1Cc1ccccc1 (stereo not drawn) | 1.11% (inactive)
CC(=O)Nc1sc2c(c1-c1nc3ccccc3s1)CN(C(C)C)CC2 | -0.08% (inactive)
COc1cc(OC)c(C2N(c3ccc(Cl)c(Cl)c3)C(=O)C3CCCN32)cc1OC (stereo not drawn) | -0.1% (inactive)

SMILES | fluorescence artifact activation
COC(=O)C1=C(C)NC(=O)/C1=C\N(C)C | 5.29% (inactive)
CCCCNc1nc(-c2ccccc2)nc(-n2ccnc2)n1 | 1.09% (inactive)
Cc1cc(-c2ccccc2C(=O)NC2CCCCC2)on1 | 0.27% (inactive)
Cc1cccn2c(=O)c(/C=C3\SC(=S)N(CC(C)C)C3=O)c(NCCCOC(C)C)nc12 | 17.1% (active)
Cc1nc(-c2ccc(C#N)cc2)cs1 | -0.01% (inactive)
COc1ccccc1Nc1nc(N2CCOCC2)nc(N2CCOCC2)n1 | 0% (inactive)
CC1=Nc2ccccc2/C1=C/c1sc(=S)n(-c2cccc(C(=O)O)c2)c1O | 0.55% (inactive)
COc1cccc2c1C(=O)c1c(O)c3c(c(O)c1C2=O)CC(O)(C(C)=O)CC3OC1CC(O)C(O)C(C)O1 (stereo not drawn) | 24.9% (active)
CCCCNC(=O)Nc1nnc(-c2ccccc2)o1 | 0.13% (inactive)
Cc1cccc(/C=N/n2c(-c3ccncc3)n[nH]c2=S)c1 | 7.13% (inactive)
Cc1ccc[n+](-c2nc3ccccc3nc2[N-]S(=O)(=O)c2ccccc2)c1 | 17.5% (active)
COc1cc(N2CCCC2)c(OC)cc1/C=C1/NC(=S)NC1=O | 16.7% (active)
CCC(C)(C)n1nnnc1C(c1ccc(C)cc1)N1CCN(C(=O)c2ccco2)CC1 (stereo not drawn) | 0.17% (inactive)
Cn1nc(NC(=O)C2CCC2C(=O)O)c2c(F)cccc21 (stereo not drawn) | 7.56% (inactive)
CN1CCCc2cc3c(C(F)(F)F)cc(=O)oc3nc21 | 1.21% (inactive)
NC(=O)c1ccc(NC(=O)COC(=O)c2c3c(nc4ccccc24)/C(=C\c2ccc4c(c2)OCO4)CCC3)cc1 | 0.16% (inactive)
Cc1ccc(-n2nnnc2C(=Cc2ccc(N(C)C)cc2)c2nnnn2-c2ccc(C)cc2)cc1 | 0.09% (inactive)
CN1CCS/C1=C/C=C1\SC(=S)N(CC(=O)O)C1=O | 18.9% (active)
